Compound activity (PubChem BioAssay)
MrgX1 antag: human MrgX1 receptor antagonism, primary screen | MRGX1-HEK293 calcium flux, Fluo-4, BAM8-22 antagonism; stronger effect = lower value | B-score at 10 µM | hit rate 1.3% among 310,000;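 active = calcium-response B-score plate-corrected more than 3 library SD below zero, starting fluorescence within 5 deviations, no agonist response on first addition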;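 also: peak minus trough fluorescence over baseline after final BAM8-22 challenge near maximal dose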
Target sequence (Q96LB2 whole entry, looked up): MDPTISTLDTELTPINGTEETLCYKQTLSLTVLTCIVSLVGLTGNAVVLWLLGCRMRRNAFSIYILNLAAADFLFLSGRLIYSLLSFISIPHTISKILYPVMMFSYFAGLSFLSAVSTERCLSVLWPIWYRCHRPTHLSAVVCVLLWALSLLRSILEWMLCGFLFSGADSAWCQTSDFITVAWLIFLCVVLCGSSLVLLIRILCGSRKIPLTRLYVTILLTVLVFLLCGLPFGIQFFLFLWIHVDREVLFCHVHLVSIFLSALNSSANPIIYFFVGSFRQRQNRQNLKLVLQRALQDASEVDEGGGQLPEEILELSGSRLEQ
MrgX1 ag: agonists of human MrgX1 receptor. Q96LB2. MrgX1-HEK293 cells, Fluo-4 calcium fluorescence, agonist mode; stronger effect = higher value. B-score at 10 µM. hit rate 0.44% among 310,000;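 active = calcium response B-score plate-corrected fluorescence ratio at least 3 library SD, with starting fluorescence B-score inside 5 SD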
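Material – MrgX1-expressing HEK293 cells · Input – 15,000 cells seeded per well · Dosing – compound as first of three additions · Times – overnight seeding, then 1 h dark dye loading · Measured by – kinetic Fluo-4 NW fluorescence of intracellular calcium · Read-out – B-scored fluorescence response ratio · Benchmarks – positive and negative control wells on each plate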
RGS4 inh: human RGS4 inhibition; P49798; HEK293 M3R/RGS4 inducible, Fluo-4 calcium flux; stronger effect = higher value; triggered by carbachol at its EC20; B-score at 10 µM; hit rate 0.45% among 310,000; AID 463165;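 active = B-score, a plate-corrected calcium signal, over three deviations above library mean, with baseline fluorescence within five deviations of library mean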;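 also: RGS4 expression induced by doxycycline in cells with stable M3 receptor; B-score is computed from the integrated fluorescence ratio over baseline after carbachol; higher B-score means a larger calcium signal and so more RGS4 inhibition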
Target sequence (P49798 whole entry, looked up): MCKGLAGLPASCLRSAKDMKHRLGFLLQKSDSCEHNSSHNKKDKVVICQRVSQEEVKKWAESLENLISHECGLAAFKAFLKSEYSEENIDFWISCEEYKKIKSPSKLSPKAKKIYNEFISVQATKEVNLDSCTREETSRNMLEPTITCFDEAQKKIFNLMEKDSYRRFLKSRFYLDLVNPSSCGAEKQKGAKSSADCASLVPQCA
Lipid droplet: modulators of hepatic lipid droplet formation; inhibition, % at 6.5 µM; AML12 mouse hepatocytes, oleate lipid droplets, BODIPY imaging; hit rate 0.4% among 240,000;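 active = lipid droplet intensity inhibited by at least 50%, with more than 500 cells counted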
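material = mouse AML12 hepatocyte cell line, fixed after treatment | also added = 100 µM oleic acid challenge | doses = compound at 6.5 µM only | schedule = overnight exposure | technique = Image-based BODIPY and DAPI two-channel analysis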
MrgX1 allo act: human MrgX1 positive allosteric modulation, primary screen; MrgX1-HEK293, Fluo-4 calcium flux, FDSS; stronger effect = higher value; B-score at 10 µM; hit rate 0.63% among 310,000; AID 588675;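 active = plate-corrected calcium response at least 3 library SD above typical, normal starting fluorescence, not activating the receptor alone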;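 also: compound read alongside a low EC10 to EC30 dose of BAM8-22 agonist; peak minus trough fluorescence over baseline measured at the second addition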
RGS4 act: potentiators or activators of RGS4; HEK293 M3R/inducible RGS4, carbachol calcium flux Fluo4; stronger effect = lower value; AID 463111; hit rate 0.92% among 310,000; B-score at 10 µM;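 active = B-score of the integrated calcium signal more than 4 SD below the library mean, with starting fluorescence not abnormally high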;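 also: negative B-score means reduced calcium response which marks RGS4 activation or potentiation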
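Detection: kinetic calcium fluorescence imaging with Fluo4-AM dye, 2 µM / Material: HEK293 cells with stable M3R and inducible RGS4 / Schedule: recording 10 s baseline at 1 Hz, 100 s post-agonist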
Lipid drop inh: confirmation of inhibitors of hepatic lipid droplet formation. hit rate 65% among 870. shares compounds with Lipid droplet. inhibition, % at 5.2 µM. AID 463183. AML12 mouse hepatocytes, BODIPY lipid droplet imaging; droplets induced with 100 µM oleic acid;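 active = inhibition of lipid droplet metric at least 50%, with more than 300 cells in each of four replicates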;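 also: plate controls were DMSO with oleic acid for no effect and 5 µM Triacsin-C for full effect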
AML12 cytotox: AML12 hepatocyte cytotoxicity (counter-screen). shares compounds with Lipid droplet. AML12 mouse hepatocytes, DAPI nuclear morphology cytotoxicity imaging; stronger effect = higher value; cells fed 100 µM oleate overnight. z-score at 5 µM. hit rate 3% among 870. AID 463200; in the data active = z-score above about 6.3;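 also: compound exposure lasted overnight at 37 °C before fixation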
AML12 tox ATP: AML12 hepatocyte cytotoxicity, confirmed | AID 463219 | cytotoxicity, % at 50 µM | shares compounds with Lipid droplet | AML12 mouse hepatocyte viability, ATP luminescence; cells loaded with 100 µM oleic acid | 530 tested, under 10 active;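 active = cytotoxicity above 50% in each of four replicates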;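 also: compound exposure lasted overnight at 37 °C before the ATP read; 0% = DMSO-treated cells and 100% = wells with no cells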
Active calls of the source: *. An excerpt weighted towards active compounds, which were near 3.8% of everything screened.

For CC(C)[C@H](NC(=O)c1ccccc1F)C(=O)NCc1ccc(S(N)(=O)=O)cc1 the results were MrgX1 antag inactive, MrgX1 ag inactive, RGS4 inh inactive, Lipid droplet 0, MrgX1 allo act inactive and RGS4 act inactive.
For Cc1cccc(NC2SC(=O)NC2=O)c1 (configuration not stated) the results were MrgX1 antag inactive, MrgX1 ag inactive, RGS4 inh inactive, Lipid droplet 4, MrgX1 allo act inactive and RGS4 act inactive.
For CCn1nc(C)cc1C(=O)N1CCCC(N2CCN(Cc3ccc4c(c3)OCO4)CC2)C1 (configuration not stated) the results were MrgX1 antag inactive, MrgX1 ag inactive, RGS4 inh inactive, Lipid droplet -6, MrgX1 allo act inactive and RGS4 act inactive.
COc1ccc(CNC(=O)C(c2ccc(C)o2)N(C(=O)c2csnn2)c2ccc(C(C)C)cc2)cc1 (configuration not stated) was read as MrgX1 antag inactive, MrgX1 ag inactive, RGS4 inh inactive, Lipid droplet 24, MrgX1 allo act inactive and RGS4 act inactive.
`Cc1ccc(Cn2nc(C)c(NC(=O)C3(C)CC3(Br)Br)c2C)cc1` (configuration not stated) gave MrgX1 antag inactive, MrgX1 ag inactive, RGS4 inh inactive, Lipid droplet 64*, MrgX1 allo act inactive, RGS4 act inactive, Lipid drop inh 68*, AML12 cytotox 0.89 and AML12 tox ATP 16.
Screening O=C1C(NS(=O)(=O)c2cccs2)=C(N2CCN(c3cccc(Cl)c3)CC2)C(=O)c2ccccc21 returned MrgX1 antag inactive, MrgX1 ag inactive, RGS4 inh inactive, Lipid droplet 61*, MrgX1 allo act inactive, RGS4 act inactive, Lipid drop inh 112*, AML12 cytotox 0.38 and AML12 tox ATP 18.
`Cc1oc(-c2cccc(Cl)c2)nc1CS(=O)(=O)CC(=O)NCCCN1CCOCC1` gave MrgX1 antag inactive, MrgX1 ag inactive, RGS4 inh inactive, Lipid droplet 13, MrgX1 allo act inactive and RGS4 act inactive.
For Cc1ccc(C2/C(=C(/O)c3cnn(-c4ccccc4)c3C)C(=O)C(=O)N2CCCN2CCOCC2)o1 (configuration not stated) the results were MrgX1 antag inactive, MrgX1 ag inactive, RGS4 inh inactive, Lipid droplet 96*, MrgX1 allo act inactive, RGS4 act inactive, Lipid drop inh 26 and AML12 cytotox 0.73.
`CC(Sc1nnnn1-c1ccccc1)C(=O)Nc1ccc(Cl)cn1` (configuration not stated) gave MrgX1 antag inactive, MrgX1 ag inactive, RGS4 inh inactive, Lipid droplet 1, MrgX1 allo act inactive and RGS4 act inactive.
Screening Cc1cc(=O)[nH]c(SCCOc2ccc3c(c2)CCC3)n1 returned MrgX1 antag inactive, MrgX1 ag inactive, RGS4 inh inactive, Lipid droplet 0, MrgX1 allo act inactive and RGS4 act inactive.
Screening CC1=C(C(=O)OCC2CCCO2)C(c2ccc(Cl)c(Cl)c2)NC(=O)N1 (configuration not stated) returned MrgX1 antag inactive, MrgX1 ag inactive, RGS4 inh inactive, Lipid droplet 57*, MrgX1 allo act inactive, RGS4 act inactive, Lipid drop inh 35 and AML12 cytotox -0.64.
CN(C1=C(N2CCCCC2)C(=O)c2ccccc2C1=O)c1ccccc1 was read as MrgX1 antag inactive, MrgX1 ag inactive, RGS4 inh inactive, Lipid droplet 79*, MrgX1 allo act inactive, RGS4 act inactive, Lipid drop inh 114*, AML12 cytotox 0.76 and AML12 tox ATP 11.
Screening CCc1ccc(NC(=O)C(C)OC(=O)c2ccc(N3CCCC3)c([N+](=O)[O-])c2)cc1 (configuration not stated) returned MrgX1 antag inactive, MrgX1 ag inactive, RGS4 inh inactive, Lipid droplet 92*, MrgX1 allo act inactive, RGS4 act inactive, Lipid drop inh 107* and AML12 cytotox -0.22.
Screening COc1ccc(CC(=O)Nc2ccccc2N2CCOCC2)cc1OC returned MrgX1 antag inactive, MrgX1 ag inactive, RGS4 inh inactive, Lipid droplet -7, MrgX1 allo act inactive and RGS4 act inactive.
Screening COc1ccc(-c2noc(CCC(=O)NCc3cccnc3)n2)cc1OC returned MrgX1 antag inactive, MrgX1 ag inactive, RGS4 inh inactive, MrgX1 allo act inactive and RGS4 act inactive.
Screening CCOc1ccc(C(=O)NCC(=O)NC(C)CCc2ccccc2)cc1OCC (configuration not stated) returned MrgX1 antag inactive, MrgX1 ag inactive, RGS4 inh inactive, Lipid droplet 75*, MrgX1 allo act inactive, RGS4 act inactive, Lipid drop inh 106*, AML12 cytotox 1.1 and AML12 tox ATP 16.
Screening S=c1[nH]nc(-c2ccncc2)n1/N=C/C=C/c1ccco1 returned MrgX1 antag inactive, MrgX1 ag inactive, RGS4 inh inactive, Lipid droplet -5, MrgX1 allo act inactive and RGS4 act inactive.
For COc1ccc2oc(=O)cc(-c3cc4cccc(OC)c4o3)c2c1 the results were MrgX1 antag inactive, MrgX1 ag inactive, RGS4 inh inactive, Lipid droplet -4, MrgX1 allo act inactive and RGS4 act inactive.
Screening COC(=O)c1ccc(C2=NOC(C)(c3sc(-c4ccc(Cl)cc4)nc3C)C2)cc1 (configuration not stated) returned MrgX1 antag inactive, MrgX1 ag inactive, RGS4 inh inactive, Lipid droplet 56*, MrgX1 allo act inactive, RGS4 act inactive, Lipid drop inh 58*, AML12 cytotox -0.091 and AML12 tox ATP 6.
For CCOP(=O)(OCC)c1nc(-c2ccc(Br)cc2)oc1N1CCCCC1 the results were MrgX1 antag inactive, MrgX1 ag inactive, RGS4 inh inactive, MrgX1 allo act inactive and RGS4 act inactive.
For Cc1[nH]c2ccccc2c1Cc1nnc(SCCC#N)o1 the results were MrgX1 antag inactive, MrgX1 ag inactive, RGS4 inh inactive, Lipid droplet -2, MrgX1 allo act inactive and RGS4 act inactive.
O=C(Nc1ccccc1)c1ccc(NCC2CCCO2)c(S(=O)(=O)N2CCOCC2)c1 (configuration not stated) was read as MrgX1 antag inactive, MrgX1 ag inactive, RGS4 inh inactive, Lipid droplet 51*, MrgX1 allo act inactive, RGS4 act inactive, Lipid drop inh 21 and AML12 cytotox 0.057.
